{"source": "paper PMC12644240", "about": "(International Journal of Nanomedicine, 2025)", "key": {"SALL4 and Aiolos": {"test_system": "SALL4 and Aiolos", "conditions": "cited from earlier work"}, "Aqueous solubility study": {"experiment": "Aqueous solubility study", "format": "physicochemical", "conditions": "bidistilled water, 37 °C, 72 h stirring, n = 3", "outline": "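Excess drug (raw powder), coarse suspension or nanosuspension stirred in bidistilled water at 37 °C for 72 h. Samples were centrifuged twice at 15,000 rpm for 30 min, and the clear supernatant was diluted. Drug was quantified by HPLC (C18 column; water:ACN:acetic acid […]; 0.7 mL/min; 306 nm) against a linear calibration curve. n = 3, mean ± SD.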"}, "embryonic models": {"test_system": "embryonic models", "conditions": "cited from earlier work"}, "[1]": {"experiment": "Dissolution study in PBS pH 7.4 under sink conditions", "format": "physicochemical", "conditions": "PBS pH 7.4, 37 °C", "outline": "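Nanosuspension, coarse suspension or raw powder (1 mg drug each, liquid doses confirmed by HPLC) was added to 100 mL PBS pH 7.4 at 37 °C with magnetic stirring under sink conditions. Samples taken at 1–30 min and 1–8 h were replaced with fresh medium and centrifuged at 15000 rpm for 20 min. Supernatant was assayed by HPLC at 306 nm. At least triplicate, mean ± SD.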"}, "human CRBN": {"test_system": "human CRBN", "conditions": "cited from earlier work"}, "[2]": {"conditions": "cited from earlier work; for Dissolution after one minute, coarse suspension / Dissolution after one minute, nanosuspension: 1 min; for Dissolution after one minute, nanosuspension: nanosuspension with Tween 80 as stabilizer"}, "[3]": {"conditions": "cited from earlier work"}}, "data": [{"smiles": "Nc1cccc2c1C(=S)N(C1CCC(=O)NC1=O)C2=O", "note": "(stereo not shown) [MTPOM, 3-monothiopomalidomide]", "values": [{"measurement": "Degradation of neosubstrates SALL4 and Aiolos", "setting": "SALL4 and Aiolos", "result": "without triggering the subsequent degradation"}, {"measurement": "Aqueous solubility", "setting": "Aqueous solubility study", "result": "4.8 ± 0.2", "unit": "µg/mL"}, {"measurement": "Risk of teratogenicity", "setting": "embryonic models", "result": "significantly attenuated risk of teratogenicity"}, {"measurement": "Drug dissolved at first time point (1 minute)", "setting": "[1]; 1 min", "result": "approximately 22%"}, {"measurement": "Drug dissolved at end of test (8 hours)", "setting": "[1]; 8 h", "result": 44, "unit": "%"}, {"measurement": "Binding to human CRBN", "setting": "human CRBN", "result": "binds to human CRBN"}]}, {"smiles": "COc1ccc2c(c1)c(CC(=O)O)c(C)n2C(=O)c1ccc(Cl)cc1", "note": "[indomethacin]", "values": [{"measurement": "Dissolution after one minute, coarse suspension", "setting": "[2]", "result": "approximately 20%"}, {"measurement": "Dissolution after 30 minutes, coarse suspension", "setting": "[2]", "result": "40–50%"}, {"measurement": "Dissolution after one minute, nanosuspension", "setting": "[2]", "result": "almost complete dissolution"}]}, {"smiles": "CCC(C)n1ncn(-c2ccc(N3CCN(c4ccc(OCC5COC(Cn6cncn6)(c6ccc(Cl)cc6Cl)O5)cc4)CC3)cc2)c1=O", "note": "(stereo not shown) [itraconazole]", "values": [{"measurement": "Dissolution after one minute, coarse suspension", "setting": "[2]", "result": "approximately 20%"}, {"measurement": "Dissolution after 30 minutes, coarse suspension", "setting": "[2]", "result": "40–50%"}, {"measurement": "Dissolution after one minute, nanosuspension", "setting": "[2]", "result": "almost complete dissolution"}]}, {"smiles": "CC[C@@H]([C@H](C)O)n1ncn(-c2ccc(N3CCN(c4ccc(OC[C@@H]5CO[C@@](Cn6cncn6)(c6ccc(F)cc6F)C5)cc4)CC3)cc2)c1=O", "note": "[posaconazole]", "values": [{"measurement": "Average diameter when nanosized via media milling", "setting": "[3]", "result": 185, "unit": "nm"}]}]}
